Results on four compounds are retold here after ChEMBL document CHEMBL1123771, “Synthesis and structure-activity relationships of potent new angiotensin converting enzyme inhibitors containing saturated bicyclic amino acids” (J Med Chem, 1987).

The subject of assay [1] is Rattus norvegicus. In words: Mean aortic base line blood pressure in conscious renal 2-kidney/1-clip goldblatt hypertensive rat at a dose 0.3 mg/kg administered orally. It is filed as functional, Artery. The conditions noted are these: route oral.
The test system of assay [2] is Rattus norvegicus. In words: Maximum change in mean aortic blood pressure in conscious renal 2-kidney/1-clip goldblatt hypertensive rat at a dose 3 mg/kg administered orally at 5h; 4 animals tested. It is filed as functional, Artery. The settings on record: route oral. A digest of the protocol:
(§1)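 Male Sprague–Dawley rats, 4 weeks old, given a silver clip (0.2-mm gap) on the left renal artery with the other kidney intact. Hypertension developed over 4–8 weeks, then rats (280–320 g) were aortic-cannulated; only those with mean pressure >160 mmHg were used. Oral dosing. One-minute running averages were logged every 30 min. Results are mean ± 1 SEM, from 3–5 rats.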

For assay [3], the system named is Rattus norvegicus. In words: Mean aortic base line blood pressure in conscious renal 2-kidney/1-clip goldblatt hypertensive rat at a dose 10 mg/kg administered orally. It is filed as functional, Artery. The conditions noted are these: route oral. The method, boiled down:
as §1

Assay [4] deals with Rattus norvegicus. Briefly: Mean aortic base line blood pressure in conscious renal 2-kidney/1-clip goldblatt hypertensive rat at a dose 3.0 mg/kg administered orally. The settings on record: route oral. It is filed as functional, Artery.
Assay [5] concerns Rattus norvegicus. In words: Maximum change in mean aortic blood pressure in conscious renal 2-kidney/1-clip goldblatt hypertensive rat at a dose 0.3 mg/kg administered orally at 5h; 4 animals tested. It is filed as functional, Artery. The conditions noted are these: route oral. A digest of the protocol:
as §1

For assay [6], the system named is Rattus norvegicus. Briefly: Maximum change in mean aortic blood pressure in conscious renal 2-kidney/1-clip goldblatt hypertensive rat at a dose 1.0 mg/kg administered orally at 8h; 4 animals tested. It is filed as functional, Artery. The settings on record: route oral. The method, boiled down:
as §1

Assay [7] has as its system Rattus norvegicus. Briefly: Mean aortic base line blood pressure in conscious renal 2-kidney/1-clip goldblatt hypertensive rat at a dose 1.0 mg/kg administered orally. It is filed as functional, Artery. The conditions noted are these: route oral. The method, boiled down: as §1
The test system of assay [8] is Rattus norvegicus. Briefly: Maximum change in mean aortic blood pressure in conscious renal 2-kidney/1-clip goldblatt hypertensive rat at a dose 10 mg/kg administered orally at 4 hr; 4 animals tested. It is filed as functional, Artery. The settings on record: route oral. A digest of the protocol:
as §1

Assay [9] relates to Rattus norvegicus. In words: Mean aortic base line blood pressure in conscious renal 2-kidney/1-clip goldblatt hypertensive rat at a dose 3 mg/kg administered orally. The conditions noted are these: route oral. It is filed as functional, Artery. A digest of the protocol:
as §1

The test system of assay [10] is Rattus norvegicus. In words: Maximum change in mean aortic blood pressure in conscious renal 2-kidney/1-clip goldblatt hypertensive rat at a dose 30 mg/kg administered orally at 5h; 5 animals tested. It is filed as functional, Artery. The conditions noted are these: route oral. The method, boiled down:
as §1

For assay [11], the target named is T1, Angiotensin-converting enzyme (Rattus norvegicus, UniProt P47820).
T1 sequence (P47820 whole entry): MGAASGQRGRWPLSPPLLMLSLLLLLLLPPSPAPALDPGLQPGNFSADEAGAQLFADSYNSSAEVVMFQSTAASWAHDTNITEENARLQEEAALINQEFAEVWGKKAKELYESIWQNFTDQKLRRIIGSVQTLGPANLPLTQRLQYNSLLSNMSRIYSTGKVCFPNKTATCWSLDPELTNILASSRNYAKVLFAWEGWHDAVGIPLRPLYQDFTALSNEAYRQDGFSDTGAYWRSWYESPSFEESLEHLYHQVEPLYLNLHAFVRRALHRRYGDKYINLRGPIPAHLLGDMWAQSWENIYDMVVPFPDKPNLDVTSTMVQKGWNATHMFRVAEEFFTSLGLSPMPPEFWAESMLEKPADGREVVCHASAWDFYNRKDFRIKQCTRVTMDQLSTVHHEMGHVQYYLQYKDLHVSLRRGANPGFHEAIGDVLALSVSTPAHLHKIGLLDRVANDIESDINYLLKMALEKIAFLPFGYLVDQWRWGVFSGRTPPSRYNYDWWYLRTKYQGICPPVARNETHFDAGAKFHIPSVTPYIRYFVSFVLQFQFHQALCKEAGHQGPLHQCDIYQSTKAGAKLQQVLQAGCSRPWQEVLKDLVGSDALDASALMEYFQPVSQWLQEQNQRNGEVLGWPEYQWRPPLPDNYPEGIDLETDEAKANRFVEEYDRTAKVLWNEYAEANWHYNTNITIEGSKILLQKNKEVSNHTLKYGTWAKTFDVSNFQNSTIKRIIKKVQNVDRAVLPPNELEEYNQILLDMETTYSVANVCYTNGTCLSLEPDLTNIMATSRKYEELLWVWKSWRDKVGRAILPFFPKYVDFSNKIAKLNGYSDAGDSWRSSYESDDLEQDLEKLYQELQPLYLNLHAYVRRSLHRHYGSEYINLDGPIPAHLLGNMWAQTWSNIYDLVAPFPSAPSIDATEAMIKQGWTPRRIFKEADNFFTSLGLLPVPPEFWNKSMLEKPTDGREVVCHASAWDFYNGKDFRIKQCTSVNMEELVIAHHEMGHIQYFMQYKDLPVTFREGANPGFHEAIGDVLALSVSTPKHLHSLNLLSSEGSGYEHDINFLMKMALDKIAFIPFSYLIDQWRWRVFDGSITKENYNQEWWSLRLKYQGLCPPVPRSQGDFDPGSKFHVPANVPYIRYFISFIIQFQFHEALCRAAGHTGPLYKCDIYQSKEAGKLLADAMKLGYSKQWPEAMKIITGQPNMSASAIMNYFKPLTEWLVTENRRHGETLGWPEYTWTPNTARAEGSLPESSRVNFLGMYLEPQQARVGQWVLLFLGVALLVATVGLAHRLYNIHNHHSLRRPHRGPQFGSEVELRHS
In words: Inhibition of rat Angiotensin I converting enzyme (ACE), using Hip-Gly-Gly as synthetic substrate. A digest of the protocol:
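Radioassay of converting-enzyme activity with Hip-Gly-Gly as substrate; compounds dissolved at 2–5 mg/mL in Me2SO, then diluted to test concentrations in pH 8 buffer (0.05 M Hepes, 0.1 M NaCl, 0.6 M Na2SO4).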

Assay [12] deals with Rattus norvegicus. In words: Maximum change in mean aortic blood pressure in conscious renal 2-kidney/1-clip goldblatt hypertensive rat at a dose 10 mg/kg administered orally at 3 hr; 5 animals tested. It is filed as functional, Artery. The settings on record: route oral. The method, boiled down:
as §1

The test system of assay [13] is Rattus norvegicus. In words: Mean aortic base line blood pressure in conscious renal 2-kidney/1-clip goldblatt hypertensive rat at a dose 30 mg/kg administered orally. The conditions noted are these: route oral. It is filed as functional, Artery.
The test system of assay [14] is Rattus norvegicus. In words: Maximum change in mean aortic blood pressure in conscious renal 2-kidney/1-clip goldblatt hypertensive rat at a dose 3 mg/kg administered orally at 8h; 5 animals tested. It is filed as functional, Artery. The conditions noted are these: route oral. The method, boiled down: as §1
Assay [15] relates to Rattus norvegicus. In words: Maximum change in mean aortic blood pressure in conscious renal 2-kidney/1-clip goldblatt hypertensive rat at a dose 1.0 mg/kg administered orally at 5h; 4 animals tested. It is filed as functional, Artery. The conditions noted are these: route oral. The method, boiled down: as §1
Assay [16] has as its system Rattus norvegicus. In words: Maximum change in mean aortic blood pressure in conscious renal 2-kidney/1-clip goldblatt hypertensive rat at a dose 0.3 mg/kg administered orally at 8h; 4 animals tested. It is filed as functional, Artery. The settings on record: route oral. A digest of the protocol:
as §1

Assay [17] has as its system Rattus norvegicus. Briefly: Maximum change in mean aortic blood pressure in conscious renal 2-kidney/1-clip goldblatt hypertensive rat at a dose 30 mg/kg administered orally at 10h; 4 animals tested. It is filed as functional, Artery. The conditions noted are these: route oral. The method, boiled down: as §1
Assay [18] concerns Rattus norvegicus. In words: Mean aortic base line blood pressure in conscious renal 2-kidney/1-clip goldblatt hypertensive rat at a dose 0.1 mg/kg administered orally. The conditions noted are these: route oral. It is filed as functional, Artery. A digest of the protocol:
as §1

The subject of assay [19] is Rattus norvegicus. In words: Maximum change in mean aortic blood pressure in conscious renal 2-kidney/1-clip goldblatt hypertensive rat at a dose 3.0 mg/kg administered orally at 5h; 4 animals tested. It is filed as functional, Artery. The settings on record: route oral. The method, boiled down: as §1
Assay [20] relates to Rattus norvegicus. Briefly: Maximum change in mean aortic blood pressure in conscious renal 2-kidney/1-clip goldblatt hypertensive rat at a dose 1.0 mg/kg administered orally at 3 hr; 4 animals tested. It is filed as functional, Artery. The conditions noted are these: route oral. A digest of the protocol:
as §1

The test system of assay [21] is Rattus norvegicus. In words: Maximum change in mean aortic blood pressure in conscious renal 2-kidney/1-clip goldblatt hypertensive rat at a dose 0.1 mg/kg administered orally at 10h; 4 animals tested. It is filed as functional, Artery. The settings on record: route oral. The method, boiled down:
as §1

Assay [22] deals with Rattus norvegicus. In words: Maximum change in mean aortic blood pressure in conscious renal 2-kidney/1-clip goldblatt hypertensive rat at a dose 30 mg/kg administered orally at 6 h; 4 animals tested. It is filed as functional, Artery. The conditions noted are these: route oral.

For the compound `CCOC(=O)[C@H](CCc1ccccc1)N[C@@H](C)C(=O)N1CCC[C@H]1C(=O)O`, the “Mean aortic blood pressure” value was 201 mmHg in assay [1]; -56 mmHg in [2]; 199 mmHg in [3]; 200 mmHg in [4]; -39 mmHg in [5]; -24 mmHg in assay [6]. Besides, the “Mean aortic blood pressure” value in assay [7] was 175 mmHg; in [8], -56 mmHg.

With `O=C(O)[C@@H]1C[C@@H]2CCCC[C@@H]2N1C(=O)CCS` (stereo in doubt; 8b), the “Mean aortic blood pressure” value is given as 198 mmHg in [9]; 198 mmHg in assay [3]; -91 mmHg in assay [10]; -89 mmHg in [12]; 198 mmHg in [13]; -73 mmHg in assay [14]. In addition, the IC50 (as a rule, the concentration that gives 50% inhibition) in assay [11] worked out at 13 nM.

Take `CC(CS)C(=O)N1[C@H](C(=O)O)C[C@@H]2CCCC[C@@H]21` (stereo in doubt; 9c): the “Mean aortic blood pressure” value was 185 mmHg in assay [1]; -72 mmHg in [15]; 190 mmHg in assay [4]; -19 mmHg in assay [16]; -115 mmHg in [17]; 197 mmHg in [13] (30 mg/kg). For the same compound, the “Mean aortic blood pressure” value in [7] is on record as 178 mmHg; in [18] it was 184 mmHg; in assay [19], -81 mmHg. Besides, in assay [11], the IC50 was 7.7 nM.

As to `CCOC(=O)C(CCc1ccccc1)NC(C)C(=O)N1[C@H](C(=O)O)C[C@@H]2CCCC[C@@H]21.Cl` (stereo in doubt; 11a), the “Mean aortic blood pressure” value in assay [20] is on record as -72 mmHg; in assay [1], 191 mmHg; in assay [3] it was 197 mmHg; in [5], -73 mmHg; in [21] it was -52 mmHg; in assay [22], -102 mmHg. In addition, the “Mean aortic blood pressure” value in assay [13] came to 185 mmHg; in assay [7], 190 mmHg; in assay [18], 185 mmHg.
